Sampled rows, rich in hits. Any-hit rate of the full collection: about 2.7%.
GSTO1 inh = counter-screen for RBBP9 inhibitors: inhibitors of human GSTO1; P78417; inhibition, % at 5.96 µM; 1.1% of 300,000 active; recombinant GSTO1, activity-based probe fluorescence polarization;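 active means inhibition above the campaign mean inhibition plus 3 SD, cut at about 35% in these data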
RBBP9 inh = human RBBP9 hydrolase inhibition; recombinant RBBP9, FP-Rh probe fluorescence polarization; AID 1515; 0.2% of 220,000 active; inhibition, % at 7.94 µM;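 active means inhibition above the campaign mean of all tested compounds plus 3 SD, cut at about 14% in these data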
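Material: RBBP9 protein. Amount: RBBP9 at 2.5 µM in dispensed solution, before mixing. Schedule: 30 min then 45 min, 25 °C. Medium: Tris buffer pH 8.0, NaCl, Pluronic. Measured by: fluorescence polarization. Measure: percent inhibition from mP, scaled between DMSO and no-protein wells. Replication: one well per compound.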
SIAE inh = human SIAE inhibition, primary screen | SIAE FP-Rh probe binding, fluorescence polarization | inhibition, % at 9.66 µM | 0.69% of 370,000 active | AID 1053197;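 active means inhibition above a cutoff: mean of compounds within the control limits plus 3 SD of those, cut at about 17% in these data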
PAD4 inh = inhibitors of human PAD4; AID 485272; Q9UM07; 0.41% of 330,000 active; recombinant PAD4, RCA probe fluorescence polarization; inhibition, % at 6.36 µM;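 active means percent inhibition above a cutoff equal to the mean of all tested compounds plus 3 SD, cut at about 15% in these data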
Target sequence (Q9UM07 whole entry, looked up): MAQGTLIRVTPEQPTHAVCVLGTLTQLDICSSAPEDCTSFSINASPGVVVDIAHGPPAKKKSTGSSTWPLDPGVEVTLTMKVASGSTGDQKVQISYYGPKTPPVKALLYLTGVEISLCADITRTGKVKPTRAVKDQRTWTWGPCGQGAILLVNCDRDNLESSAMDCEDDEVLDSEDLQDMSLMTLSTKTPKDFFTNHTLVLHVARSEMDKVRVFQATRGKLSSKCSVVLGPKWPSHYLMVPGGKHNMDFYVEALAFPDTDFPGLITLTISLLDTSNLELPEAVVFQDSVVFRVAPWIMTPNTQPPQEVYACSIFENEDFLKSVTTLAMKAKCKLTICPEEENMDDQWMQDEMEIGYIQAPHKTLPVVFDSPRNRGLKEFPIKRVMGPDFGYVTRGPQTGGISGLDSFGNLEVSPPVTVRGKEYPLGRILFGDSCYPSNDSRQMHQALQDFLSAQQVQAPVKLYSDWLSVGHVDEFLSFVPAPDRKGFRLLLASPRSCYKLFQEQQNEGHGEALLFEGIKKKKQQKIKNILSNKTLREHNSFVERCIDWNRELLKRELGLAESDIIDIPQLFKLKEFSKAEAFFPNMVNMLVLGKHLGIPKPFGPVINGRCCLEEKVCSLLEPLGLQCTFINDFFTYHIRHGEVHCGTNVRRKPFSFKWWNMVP
PRMT1 FP inh = inhibitors of human PRMT1; Q99873; inhibition, % at 2.79 µM; AID 652257; recombinant PRMT1, activity-based probe fluorescence polarization; 1.3% of 370,000 active;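 active means inhibition above about 21% made by adding two undisclosed values, limit read from the data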
Each line names hits and unclear results; the compound was inactive in the other large screens.

Cc1ccc(/C=C2\SC(=S)N(Cc3ccccc3)C2=O)o1	none
CCCC(=O)N(Cc1cc(=O)[nH]c2ccccc12)c1ccc(C)cc1C	none (no result: GSTO1 inh, RBBP9 inh, PAD4 inh)
Cc1ccc([C@H]2C(C#N)=C(N)Oc3cc(C)oc(=O)c32)o1	PRMT1 FP inh 22
Cc1oc(-c2ccccc2F)nc1CSCC(=O)NC1CCCC1	PRMT1 FP inh 24 (no result: RBBP9 inh)
Cc1ccc(SCc2[nH]nc3c2C(c2ccc(C)o2)C(C#N)=C(N)O3)cc1 (centres undefined)	GSTO1 inh 37
O=C(CCN1C(=O)/C(=C/c2ccccc2)SC1=S)NNC(=O)c1cccnc1	none
C[n+]1c2n(c3ccccc31)N=C(c1ccc(-c3ccccc3)cc1)CS2	none
COc1ccc(S(=O)(=O)N(Cc2ccccc2)c2ccccc2C(=O)Nc2ccccc2C(=O)NCc2ccco2)cc1	none
O=S(=O)(NCCc1ccccn1)c1ccc(-c2ccccn2)s1	none
N#Cc1cc(-c2ccccc2)nn1-c1ccccc1	PRMT1 FP inh 22.9
CCc1[nH]nc2c1C(c1cccc(OC(=O)N3CCOCC3)c1)C(C#N)=C(N)O2 (centres undefined)	SIAE inh 25
O=C(O)C1Nc2c(O)cc(Cl)c([N+](=O)[O-])c2C2C=CCC12 (centres undefined)	GSTO1 inh 57, SIAE inh 53, PRMT1 FP inh 36
CC(=O)NC1Sc2ccccc2N=C1c1ccccc1 (centres undefined)	PRMT1 FP inh 26
Cc1ccccc1NC(=O)COC(=O)CN1C(=O)NC(C)(C)C1=O	none
CCOc1nc(Nc2cc(Cl)ccc2OC)nc(OCC)n1	none
O=C(NCCO)Nc1ccc2nsnc2c1	none
O=C(O)Cc1cn(Cc2ccc(F)cc2)c2ccccc12	none
Cc1ccccc1N1CCN(C2CCCN(C(=O)c3noc4c3CCCC4)C2)CC1 (centres undefined)	none (no result: RBBP9 inh)
CCc1cccc(NS(=O)(=O)c2ccc3c(c2)NC(=O)CO3)c1	GSTO1 inh 37 (no result: RBBP9 inh)
COc1ccc(NCc2nnc(SCC(=O)Nc3ccccc3OC)o2)cc1	PRMT1 FP inh 22
CCc1cc(C(=O)N=Nc2c(O)[nH]c3ccc([N+](=O)[O-])cc23)c2ccccc2n1	GSTO1 inh 43
CCc1cccc(C)c1NC(=O)c1cccc(N(C)C)c1	PRMT1 FP inh 23
CC(=O)c1c(C)[nH]c(C(=O)OCc2nnc(-c3ccc([N+](=O)[O-])cc3)o2)c1C	PRMT1 FP inh 24.3 (no result: GSTO1 inh, RBBP9 inh)
Cc1c(C(=O)NNc2cc(=O)n(C)c(=O)n2C)cccc1[N+](=O)[O-]	PRMT1 FP inh 23
NC(=S)N/N=C/c1ccc(-c2ccc([N+](=O)[O-])cc2)o1	PRMT1 FP inh 21
COc1ccc(/C=C/C(=O)Nc2ccccc2Cl)cc1S(=O)(=O)N1CCOCC1	none
CN1CCN(c2ccc(-c3cc(NC=O)c4ncc(-c5ccc(F)c(Cl)c5)n4c3)cc2)CC1	SIAE inh 18 (no result: GSTO1 inh, RBBP9 inh, PAD4 inh)
COc1ccc(-c2cc(C(F)(F)F)nc(SCCC(=O)N3CCOCC3)n2)cc1	none
ClCc1nnc(-c2ccccc2)o1	GSTO1 inh 102.3
Cc1ccc(SCc2[nH]nc3c2C(c2ccco2)C(C#N)=C(N)O3)cc1 (centres undefined)	GSTO1 inh 37
N#Cc1c(N)sc2c1CCCCCC2	PRMT1 FP inh 21
O=C(CSC1=NC2(CCCCC2)N=C1c1ccccc1)Nc1ccc2c(c1)OCCO2	PRMT1 FP inh 22
CCC(C)c1ccccc1N1CC(C(=O)NCCCn2nc(C)cc2C)CC1=O (centres undefined)	none (no result: GSTO1 inh, RBBP9 inh)
Cc1cc(C)c(S(=O)(=O)c2ccc(Cl)cc2)c(Cl)n1	none
Cc1cc(Nc2ccc(O)cc2)ccc1N	PAD4 inh 34.8 (no result: GSTO1 inh, RBBP9 inh, SIAE inh, PRMT1 FP inh)
O=[N+]([O-])c1cc(Cl)cc(/C=N/NC(=S)Nc2ccc(S(=O)(=O)N3CCOCC3)cc2)c1O	none
COc1ccc(N2C3=C(CC4=C2CC(C)(C)CC4=O)C(=O)CC(C)(C)C3)cc1	PRMT1 FP inh 23
c1ccc(C2OC3c4cccc5cccc(c45)C3N2c2ccccc2)cc1 (centres undefined)	PRMT1 FP inh 24.5
Cc1ccc(C(=O)c2c(C)oc3c2C(=O)C(=O)c2ccccc2-3)cc1	none (no result: SIAE inh, PRMT1 FP inh)
NS(=O)(=O)c1ccc(CNC(=O)/C=C/c2ccco2)cc1	none
COCCN1C[C@@H](CO)O[C@@H](n2cnc3c(N4CCN(CCO)CC4)ncnc32)C1	none (no result: GSTO1 inh, RBBP9 inh, PAD4 inh)
O=C(CCN1C(=O)/C(=C\c2ccccc2)SC1=S)NCCCN1CCOCC1	none (no result: RBBP9 inh)
Cc1cccc(C(C)C)c1NS(=O)(=O)c1cn(C)nc1C	none (no result: RBBP9 inh)
CCC(C)(C)n1nnnc1C(c1cc2cc(C)ccc2[nH]c1=O)N1CCCc2ccccc21 (centres undefined)	PRMT1 FP inh 30
COc1ccc(NC(=S)NCc2cccs2)cc1OC	none
CCOC(=O)c1cc2c(ccn2C)n1CC(=O)N(Cc1ccccc1)c1ccc(F)cc1	none
Clc1ccc(-c2ccc(-c3nn4c(-c5ccco5)nnc4s3)o2)cc1	none
N=C1S/C(=C\c2ccco2)C(=O)N1c1nccs1	none
Cc1ccc2nc(N3CCN(C(=O)CCC(=O)O)CC3)nc(-c3ccccc3)c2c1	none (no result: RBBP9 inh)
Cc1ccc(NC(=O)C2=C(c3ccccc3)S(=O)(=O)CCS2(=O)=O)cc1	PRMT1 FP inh 61.6
CC(C)Cn1c(N)c(C(=O)CSc2nnc(-c3ccco3)n2C)c(=O)n(C)c1=O	none (no result: GSTO1 inh, RBBP9 inh)
C=CCOC(=O)C1=C(C)NC(SCC(=O)Nc2nccs2)=C(C#N)C1c1ccc(Cl)cc1 (centres undefined)	none
Cc1ccc2nc(Cl)c3nnnn3c2c1	PAD4 inh 22 (no result: SIAE inh, PRMT1 FP inh)
Cc1c(C)n(CCc2ccccc2)c2ncnc(NN)c12	none (no result: RBBP9 inh)
COc1cc(C2C(C#N)=C(N)OC3=C2C(=O)CCC3)c([N+](=O)[O-])cc1OC (centres undefined)	GSTO1 inh 37.5, PRMT1 FP inh 21.4
Cc1c(NC(=O)CN2CCN(c3ccc(O)cc3)CC2)c(=O)n(-c2ccccc2)n1C	PRMT1 FP inh 23
Cc1cc(OCC(=O)Nc2ccc3oc(-c4ccncc4)nc3c2)ccc1Cl	none
COc1ccc(N2C(=O)CC(Sc3nc(C)c4c(n3)CCCC4)C2=O)cc1 (centres undefined)	none
COc1ccc(C(=O)NNC(=S)NC(=O)c2cccc([N+](=O)[O-])c2)cc1	none (no result: RBBP9 inh)
CC(CC(=O)O)Nc1ccccc1O (centres undefined)	GSTO1 inh 48, PRMT1 FP inh 23
Cc1ccc(Nc2ccc(C(=O)O)cc2N)cc1	PRMT1 FP inh 23.6
Cc1cc(O)c(C=O)c2c1C(=O)Oc1c(CO)c(O)c3c(c1O2)C(O)OC3=O (centres undefined)	RBBP9 inh 31.6 (no result: SIAE inh, PRMT1 FP inh)
Cc1ccc(NC(=O)COn2nnc3ccc(S(=O)(=O)N(C)C)cc32)cc1F	GSTO1 inh 35.8
O=C(NCc1ccco1)c1nc2nc(-c3cccs3)cc(C(F)(F)F)n2n1	PRMT1 FP inh 23.1

High-throughput results as filed in PubChem BioAssay.
